The values that follow come from ChEMBL document CHEMBL1938299, “Quinolinone-based agonists of S1P₁: use of a N-scan SAR strategy to optimize in vitro and in vivo activity” (Bioorg Med Chem Lett, 2012).

For data set [1], the target named is T1, Sphingosine 1-phosphate receptor 1 (Homo sapiens, UniProt P21453). Description: Agonist activity at human S1P1 receptor expressed in human U2OS cells co-expressing eGFP assessed as receptor internalization into cytoplasm using Hoechst dye staining. It counts as functional, cell-based.
Data set [2] can be described thus: Solubility of the compound in 0.010 M aqueous hydrogen chloride at pH 7.4. The following applies: in the assay text read “hydrogen chloride” for “hydrogen chloride at pH 7.4”. It counts as physicochemical. In short, it runs like this: (§1)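 Compound solubility measured separately in 0.010 M aqueous HCl, in PBS at pH 7.4, and in simulated intestinal fluid.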
The nature of data set [3]: Solubility of the compound in phosphate-buffered saline at pH 7.4. It counts as physicochemical. In short, it runs like this: as §1
Data set [4] in a line: Solubility of the compound in simulated intestinal fluid at pH 7.4. The format is physicochemical. In short, it runs like this: as §1
Data set [5] in a line: Apparent permeability of the compound in pig LLC-PK1 cells. It counts as ADME, cell-based, Sus scrofa. In short, it runs like this:
(§2)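 LLC-PK1 porcine proximal tubule cell monolayers; apparent permeability (Papp) of test compound through the cells measured, along with efflux ratio.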

Data set [6] can be described thus: Efflux ratio of permeability in pig LLC-PK1 cells. It counts as ADME, cell-based, Sus scrofa. In short, it runs like this:
as §2

The nature of data set [7]: Intrinsic clearance in rat liver microsomes assessed per mg of protein after 30 mins. The format is ADME, Microsome. The following applies: read-out: CLH. In short, it runs like this: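 Test compound incubated with rat liver microsomes for 30 min. Percent turnover measured and used to estimate intrinsic clearance.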
(Microsomes from liver hold many membrane-bound enzymes, among them those of drug oxidation.)

The subject of data set [8] is Rattus norvegicus. As to the kind of experiment: Immunosuppressive activity in Lewis rat assessed as reduction in circulating peripheral lymphocyte count at 1 mg/kg, po after 24 hrs relative to control. It counts as functional. Also noted: scale not given: the % may be the effect or the level left. In short, it runs like this:
(§3)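 Female Lewis rats (N = 5/group) given a single oral dose (0.30, 1.0 or 3.0 mg/kg) in 20% Captisol or HPBCD, 1% HPMC, 1% Pluronic F68, pH 2.0 with MSA. At 24 h, blood lymphocytes were counted as percent of vehicle control and total plasma compound measured. Significance by ANOVA/Dunnett's test versus vehicle.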

Data set [9] can be described thus: Plasma concentration in Lewis rat at 1 mg/kg, po after 24 hrs. It counts as ADME, organism-based. Also noted: dose 1 mg/kg, route oral. Put shortly:
as §3

In data set [10] the target is T2, Sphingosine 1-phosphate receptor 3 (Homo sapiens, UniProt Q99500). As to the kind of experiment: Agonist activity at human S1P3 receptor expressed in CHO-K1 cells co-expressing Gq/i5 G-protein assessed as calcium mobilization by FLIPR assay. It counts as functional, cell-based.
A short description of data set [11]: Plasma protein binding in rat. Conditions: read-out: PPB (converted). It counts as ADME, cell-free. Put shortly: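 Rat plasma protein binding measured in vitro, with bound and free compound separated by ultracentrifugation; reported as percent bound.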
Data set [12] concerns Rattus norvegicus. Description: (§4) Clearance in Sprague-Dawley rat at 1 mg/kg, iv. It counts as ADME, organism-based. Also noted: dose 1 mg/kg, route intravenous. The following applies: in vivo. Put shortly: (§5)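 Single intravenous dose of 1 mg/kg in DMSO vehicle to male Sprague–Dawley rats (N = 3/group). Clearance, steady-state volume of distribution and half-life were determined from plasma levels.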

Data set [13] can be described thus: Volume of distribution at steady state in Sprague-Dawley rat at 1 mg/kg, iv. The format is ADME, organism-based. Also noted: dose 1 mg/kg, route intravenous. The following applies: in vivo, read-out: Vdss. Put shortly:
as §5

A short description of data set [14]: Half life in Sprague-Dawley rat at 1 mg/kg, iv. It counts as ADME, organism-based. Set-up: dose 1 mg/kg, route intravenous. The following applies: in vivo. In short, it runs like this:
as §5

Data set [15] deals with Rattus norvegicus. As to the kind of experiment: (§6) AUC (0 to 24 hrs) in Sprague-Dawley rat at 3 mg/kg, po. The format is ADME, organism-based, Plasma. Set-up: time < 24 hr, dose 3 mg/kg, route oral. The following applies: in vivo, 24 h.
The subject of data set [16] is Rattus norvegicus. Description: (§7) Oral bioavailability in Sprague-Dawley rat at 3 mg/kg. It counts as ADME, organism-based. Conditions: in vivo. Put shortly: (§8)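 Bioavailability in male Sprague–Dawley rats (N = 3/group), calculated from AUC0–∞ values obtained after a 1 mg/kg iv dose (DMSO vehicle) and a 3 mg/kg po dose (20% Captisol, 1% HPMC, 1% pluronic F68, pH 2.0 with MSA).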

Data set [17] in a line: AUC (0 to 24 hrs) in Sprague-Dawley rat at 100 mg/kg, po. The format is ADME, organism-based. Set-up: time < 24 hr, dose 100 mg/kg, route oral. The following applies: plasma.
The nature of data set [18]: Plasma concentration in Lewis rat at 0.3 mg/kg, po after 24 hrs. The format is ADME, organism-based. Set-up: dose 0.3 mg/kg, route oral. Put shortly: as §3
Data set [19] is described as follows: Plasma concentration in Lewis rat at 3 mg/kg, po after 24 hrs. Also noted: dose 3 mg/kg, route oral. The format is ADME, organism-based. In short, it runs like this:
as §3

Data set [20] has as its system Rattus norvegicus. Description: Immunosuppressive activity in po dosed Lewis rat assessed as reduction in circulating peripheral lymphocyte count after 24 hrs. It counts as functional, organism-based. Put shortly:
as §3

Data set [21] relates to Rattus norvegicus. Description: Immunosuppressive activity in Lewis rat assessed as reduction in circulating peripheral lymphocyte count at 3 mg/kg, po after 24 hrs relative to control. It counts as functional. Also noted: scale not given: the % may be the effect or the level left. In short, it runs like this: as §3
In data set [22] the target is T1, Sphingosine 1-phosphate receptor 1. As to the kind of experiment: Agonist activity at human S1P1 receptor expressed in human U2OS cells co-expressing eGFP assessed as receptor internalization into cytoplasm using Hoechst dye staining relative to 1-(4-(6-benzylbenzofuran-2-yl)-3- fluorobenzyl)azetidine-3-carboxylic acid. The format is functional, cell-based.
In data set [23] the test system is Rattus norvegicus. As to the kind of experiment: Ratio of AUC (0 to 24 hrs) at 100 mg/kg, po to AUC (0 to 24 hrs) at 3 mg/kg, po in Sprague-Dawley rat. Conditions: in vivo. The format is ADME, organism-based. Put shortly:
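Male Sprague–Dawley rats (N = 3/group) each received a single oral dose of 3 or 100 mg/kg, in 20% Captisol, 1% HPMC, 1% Pluronic F68, adjusted to pH 2.0 with MSA.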

Data set [24] deals with Rattus norvegicus. As to the kind of experiment: Immunosuppressive activity in Lewis rat assessed as reduction in circulating peripheral lymphocyte count at 30 mg/kg, po after 24 hrs relative to control. The format is functional. Set-up: scale not given: the % may be the effect or the level left.
Data set [25] in a line: Plasma concentration in Lewis rat at 30 mg/kg, po after 24 hrs. It counts as ADME, organism-based. Also noted: dose 30 mg/kg, route oral.
Data set [26] can be described thus: as §4. It counts as ADME, organism-based. Also noted: dose 1 mg/kg, route intravenous. The following applies: Sprague-Dawley, in vivo. In short, it runs like this: as §5
Data set [27] in a line: as §6. Set-up: time < 24 hr, dose 3 mg/kg, route oral. The format is ADME, organism-based, Plasma. The following applies: Sprague-Dawley, plasma.
Data set [28] in a line: as §7. It counts as ADME, organism-based. Conditions: Sprague-Dawley, in vivo. Put shortly: as §8
In data set [29] the target is T2, Sphingosine 1-phosphate receptor 3. Description: Agonist activity at human S1P3 receptor expressed in CHO-K1 cells co-expressing Gq/i5 G-protein assessed as calcium mobilization by FLIPR assay relative to S1P. It counts as functional, cell-based. Put shortly:
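Ca2+ mobilization in CHO-K1 cells expressing hS1P3 and a chimeric Gq/i5 G-protein. Efficacy expressed as % relative to S1P; compounds not reaching >10% of control activity reported as greater than the highest concentration tested.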
For orientation: A change in cytosolic calcium serves as a functional read-out for many receptors and channels.

The structures appear in SMILES notation. pEC50: −log10 of the molar value. Converted amounts (≈) assume the structure as drawn.

T1 sequence (P21453 whole entry): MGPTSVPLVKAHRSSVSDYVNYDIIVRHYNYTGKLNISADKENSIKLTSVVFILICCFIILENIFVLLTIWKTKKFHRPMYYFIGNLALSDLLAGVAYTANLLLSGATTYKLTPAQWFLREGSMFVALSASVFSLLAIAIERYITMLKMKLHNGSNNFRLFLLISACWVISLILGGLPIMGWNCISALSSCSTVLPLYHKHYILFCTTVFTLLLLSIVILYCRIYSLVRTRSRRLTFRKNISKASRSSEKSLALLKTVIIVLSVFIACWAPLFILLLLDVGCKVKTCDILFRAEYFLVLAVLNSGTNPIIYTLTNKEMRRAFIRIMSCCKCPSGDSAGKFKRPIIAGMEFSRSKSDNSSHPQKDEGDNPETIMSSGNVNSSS
T2 sequence (Q99500 whole entry): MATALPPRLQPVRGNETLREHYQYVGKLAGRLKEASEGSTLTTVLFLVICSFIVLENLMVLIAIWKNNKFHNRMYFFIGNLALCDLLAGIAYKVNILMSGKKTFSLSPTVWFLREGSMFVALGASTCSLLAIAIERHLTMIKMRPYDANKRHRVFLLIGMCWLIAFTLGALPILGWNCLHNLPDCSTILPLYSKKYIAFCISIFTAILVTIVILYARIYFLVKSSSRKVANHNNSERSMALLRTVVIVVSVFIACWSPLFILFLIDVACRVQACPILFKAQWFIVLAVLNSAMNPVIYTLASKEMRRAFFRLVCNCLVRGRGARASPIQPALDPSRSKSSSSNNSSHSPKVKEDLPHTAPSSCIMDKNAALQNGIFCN

What is called pEC50 is the EC50 on a negative log10 scale, so that one unit is a factor of ten. A word on the solubility: it is the concentration that dissolves in the medium under given conditions. For orientation: Papp means the rate of passage across a membrane or cell layer, normalised by area and donor concentration. As usually defined, the efflux ratio is a quotient of directional permeabilities that is used to spot active efflux. Usually half-life stands for the time needed for the level to fall by half in the phase considered. In general, AUC refers to the area under the concentration-time curve, a measure of exposure. As usually defined, the AUC(0-t) is the area under the concentration-time curve up to a stated or last time point. For the molecule `Cn1cc(C(=O)Nc2ccc(-c3ccccc3)c(C(F)(F)F)c2)c(=O)c2cnccc21`, the values for the pEC50 in data set [1] and in data set [10] were 7.62 and below 5.60, respectively. The solubility in [2] is below 1 µg/mL; in data set [3], below 1 µg/mL; in data set [4], 4.9 µg/mL (≈ 11.6 µM). Moreover, the Papp in data set [5] came out at 5.7 ×10⁻⁶ cm/s. For the same molecule, in data set [6], the efflux ratio amounted to 0.8. Besides, in [7], the microsomal CLint was below 14 µL/min/mg. In addition, the Activity was -64% in the data set with Rattus norvegicus [8], “Dose-dependent effect” with Rattus norvegicus [20] and -64% in the data set on Rattus norvegicus [21]. For the same molecule, the concentration at 24 h was determined as 350 ng/mL in data set [9], 96 ng/mL in data set [18] and 1100 ng/mL in [19]. In addition, the fraction unbound in data set [11] is 0.08. The molecule also registered a CL in the data set with Rattus norvegicus [12] of 2.67 mL/min/kg. For the same molecule, the Vd in data set [13] stood at 9.2 L/kg. The same molecule gave a half-life in [14] of 41 h. The same molecule returned an AUC in the data set with Rattus norvegicus [15] of 5100 ng·h/mL. Also, in the data set on Rattus norvegicus [16], the F is on record as 95%. The molecule further came in with an AUC(0-t) at 24 h in [17] of 31000 ng·h/mL. In [22], the Efficacy was 100%. For the same molecule, in the data set with Rattus norvegicus [23], the “Ratio AUC” value worked out at 6.

Turning to `FC(F)(F)c1cccc(-c2noc(-c3cc(-c4ccccc4)c(C(F)(F)F)s3)n2)c1`, the Activity in the data set with Rattus norvegicus [24] is reported as -66%. This molecule came in with a concentration at 24 h in [25] of 1100 ng/mL. In addition, the pEC50 in [10] is below 4.60. Also, the Efficacy in data set [22] is 86%.

For orientation: clearance means the volume of plasma or blood freed of the substance per unit of time. A word on the bioavailability: it is dose-corrected exposure relative to a reference, in per cent. As to `Cn1cc(C(=O)Nc2ccc(-c3ccccc3)c(C(F)(F)F)c2)c(=O)c2ccccc21`, the pEC50 was 7.15 in data set [1] and 5.82 in data set [10]. Further, the figures for the solubility in data set [2], in data set [3] and in data set [4] were 1.3 µg/mL (≈ 3.08 µM), below 1 µg/mL and 11 µg/mL (≈ 26 µM), respectively. Moreover, the Papp in [5] amounted to 1.2 ×10⁻⁶ cm/s. The efflux ratio in data set [6] was 0.4. The microsomal CLint in data set [7] is below 14 µL/min/mg. Further, the Activity in the data set on Rattus norvegicus [8] is -3%; with Rattus norvegicus [20] it was “Dose-dependent effect”; in the data set on Rattus norvegicus [21], -51%. Moreover, the concentration at 24 h in [9] is 18 ng/mL; in [18] it was 5.5 ng/mL; in [19], 48 ng/mL. Further, the fraction unbound in data set [11] is 0.03. The clearance in data set [26] is 15.5 mL/min/kg. Besides, the Vd in data set [13] worked out at 11 L/kg. The molecule further had a half-life in [14] of 15 h. In addition, the AUC(0-t) at 24 h in data set [27] came out at 1200 ng·h/mL; in [17], 5800 ng·h/mL. Also, in data set [28], the bioavailability was 60%. Also, the Efficacy in data set [22] came to 110%; in data set [29] it was 92%. Further, the “Ratio AUC” value in the data set on Rattus norvegicus [23] is recorded as 4.7.
